# Measured values gathered from unrelated publications.
# Cell line: NCI-H460
# Read-out: cell growth or viability
Structure (SMILES),technique,time,IC50
Cc1cccc(-n2ncc(Br)c(Br)c2=O)c1,resazurin,96 h,1.43 µM
C=CC(=O)Nc1cc(Nc2nc(N3CCc4sccc4C3)c3cccnc3n2)c(OC)cc1N1CCN(CCO)CC1,MTT,,8.03 µM
O=C/C(=C/Cc1ccc(O)cc1)c1ccc(O)cc1,MTT,24 h,26.9 µg/mL
C=C(Cl)C(=O)Nc1cc(Nc2nc(N3CCc4sccc4C3)c3sccc3n2)c(OC)cc1N(C)CCN(C)C,MTT,,2.33 µM
COc1cccc2c1C(=O)c1c(O)c3c(c(O)c1C2=O)C[C@@](O)(C(=O)CO)C[C@@H]3O[C@H]1C[C@H](N)[C@H](O)[C@H](C)O1,SRB,,4.29 µM
COc1ccc(C/C=C/c2cc(OC)cc(OC)c2)cc1,MTT,24 h,77.3 µg/mL
Cc1ccc(-c2ccc(O)cc2)c(C(=C2C=CC(=O)C=C2)c2ccc(O)cc2)c1C#Cc1ccc(O)cc1,MTT,48 h,15.5 µM
OCC(CCc1ccc(O)cc1)c1ccc(O)cc1 (centres unmarked),MTT,24 h,55 µg/mL
COc1cc(N(C)CCN(C)C)c(NC(=O)/C=C/C(C)C)cc1Nc1nc(Nc2cnn(C)c2)c2sccc2n1,MTT,,2.25 µM
CC(=O)c1ccc(N=Nc2c(C(=O)O)cc(O)c(O)c2O)cc1,MTT,,13.6 µM
Cc1ccc(-c2ccc(CCCN(O)C(=O)CP(=O)(O)O)cc2)cc1,MTT,96 h,229 µM
OC/C(=C/Cc1ccc(O)cc1)c1ccc(O)cc1,MTT,24 h,44.9 µg/mL
C#Cc1cccc(Nc2ncnc3cc(OCCOC)c(OCCOC)cc23)c1,MTT,,0.04 µM
O=c1[nH]cc(S(=O)(=O)Nc2cccc(-c3nnc(-c4cccc(Cl)c4)o3)c2)c(=O)[nH]1,MTT,24 h,2.83 µM
CCC(=O)Nc1cc(Nc2nc(N3CCOCC3)c3sccc3n2)c(OC)cc1N(C)CCN(C)C,MTT,,> 50 µM
COc1cc(CNC(=O)CCCC/C=C/C(C)C)ccc1O,SRB,,30.7 µM
C=CC(=O)Nc1cc(Nc2nc(N3CCc4sccc4C3)c3cccnc3n2)c(OC)cc1N(C)CCN(C)C,MTT,,5.68 µM
COc1ccc(C/C=C/c2ccc(O)cc2)cc1,MTT,24 h,14.1 µg/mL
CC[C@@]1(O)C(=O)OCc2c1cc1n(c2=O)Cc2cc3ccccc3nc2-1,,72 h,< 0.01 µM
COc1cc(/C=C/Cc2ccc(O)c(OC)c2)cc(OC)c1,MTT,24 h,16.1 µg/mL
CCC(=O)Nc1cc(Nc2nc(N3CCc4sccc4C3)c3cccnc3n2)c(OC)cc1N1CCSCC1,MTT,,14.3 µM
O=C1NCCc2[nH]c(-c3ccncc3)cc21,,,10 µM
COc1cc(Nc2nccc(-c3cnn4nc(OC)ccc34)n2)cc(C(F)(F)F)c1,ATP luminescence,,0.33 µM
CC(=O)c1cccc(N=Nc2c(C(=O)O)cc(O)c(O)c2O)c1,MTT,,9.5 µM
COc1ccc(-c2cc(=O)c3c(O)c(OC)c(OC)cc3o2)cc1O,,48 h,37.5 µM
CCC(=O)Nc1cc(Nc2nc(N3CCc4sccc4C3)c3cccnc3n2)c(OC)cc1N1CCC(N(C)C)CC1,MTT,,2.46 µM
CC(=O)O[C@H]1CC[C@]2(C)[C@H]3CC=C4[C@@H]5CC(C)(C)CC[C@]5(C)CC[C@@]4(C)[C@]3(C)CC[C@H]2C1(C)C,,48 h,10.6 µM
O=C(O)c1cc(O)c(O)c(O)c1,MTT,,14.9 µM
CCC(=O)Nc1cc(Nc2nc(N3CCc4sccc4C3)c3cccnc3n2)c(OC)cc1N1CCN(C(C)=O)CC1,MTT,,> 50 µM
